Test results reported in ChEMBL document CHEMBL4513216, “Probing the Open Global Health Chemical Diversity Library for Multistage-Active Starting Points for Next-Generation Antimalarials” (ACS Infect Dis, 2020).

Experiment: Toxicity liver stage against HepG2, at 10uM
Assay type: cell-based
Design: test concentration 10 uM, cell line HepG2-A16-CD81EGFP
Details: human, HepG2-A16-CD81EGFP cells; read-out: INHIBITION
Summary of the method: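 Uninfected HepG2-A16-CD81EGFP cells, 3 × 10^3 per well, 1536-well, plated on prespotted compound at 10 μM final, parasite-free screening media added to match infected plates; puromycin 10 μM positive, DMSO 0.5% negative; run in parallel with 48 h PbLuc assay at 37 °C, 5% CO2; viability by CellTiter-Glo luminescence, normalized to controls.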

Cc1csc(CCNc2ccc(C#N)cn2)n1
cytotoxicity at 10 µM: 0.738%

CN1CC(c2ccccc2)C2(CCN(C(=O)c3ccc[nH]3)CC2)C1=O (centres undefined)
cytotoxicity at 10 µM: 9.25%

CNC(=O)N1CCC2(COCc3c(C)nc(NCc4ccco4)nc32)C1 (centres undefined)
cytotoxicity at 10 µM: 11.2%

COCC1CN(Cc2ccoc2)Cc2cn(CC3CCOCC3)nc21 (centres undefined)
cytotoxicity at 10 µM: 11.6%

Cc1cccc(CSc2ncc(Cl)c(C(=O)O)n2)c1
cytotoxicity at 10 µM: 3.86%

COC(=O)CC(c1ccccc1)c1oc(C)cc(=O)c1O (centres undefined)
cytotoxicity at 10 µM: 26.7%

Cc1csc(NC(=O)C2(C)CN(C)CCO2)n1 (centres undefined)
cytotoxicity at 10 µM: -3.67%

CC(C)(C)c1cc(C(=O)N2CCOC(c3cnccn3)C2)[nH]n1 (centres undefined)
cytotoxicity at 10 µM: 2.02%

CN1C[C@@H](c2cccc(F)c2)[C@H]2[C@H]1CCCCCN2C(=O)C1CC1
cytotoxicity at 10 µM: 4.21%

CC(C)c1nn(C)c(N(C)C)c1CNC1CCOc2ccccc21 (centres undefined)
cytotoxicity at 10 µM: 9.36%

CCC1CN(C(=O)COc2ccc(C)nc2)CCO1 (centres undefined)
cytotoxicity at 10 µM: -3.7%

COC(C)(C)c1noc(C2(C#N)CCCCC2)n1
cytotoxicity at 10 µM: -2.11%

CCC(C)(NCC(=O)Nc1nc(C)cs1)c1nc(C)cs1 (centres undefined)
cytotoxicity at 10 µM: 16.4%

Cc1cnc(C(=O)N(CCN(C)C)Cc2ccc(Cl)cc2)cn1
cytotoxicity at 10 µM: 1.58%

CCOc1cc(C)nc(N2CCN(Cc3nccn3C)CC2)n1
cytotoxicity at 10 µM: -4.04%

CN1CCC2(CCN(C(=O)c3cccnc3)C2)C1 (centres undefined)
cytotoxicity at 10 µM: -101%

Cc1cccc(-c2nc(N)nc3c2CN(C(=O)C2CCCC2)C3C)c1 (centres undefined)
cytotoxicity at 10 µM: 13.2%

Cn1c(-c2ccccc2Cl)nc2cc(C(=O)NCCS(C)(=O)=O)cnc21
cytotoxicity at 10 µM: -3.2%

CCNC(=O)C1CCN(Cc2ccc(C(=O)Nc3cnns3)cc2)C1 (centres undefined)
cytotoxicity at 10 µM: 9.2%

O=C1NCCc2c1sc1ccc(C(=O)N3CC[C@H](CO)[C@H](O)C3)cc21
cytotoxicity at 10 µM: -1.7%

O[C@@]1(CNCCOc2ccccc2)CCCN2CCCC[C@@H]21
cytotoxicity at 10 µM: -2.96%

Cc1nc(CCN)cc(N(C)Cc2nc3ccc(F)cc3[nH]2)n1
cytotoxicity at 10 µM: -0.581%

O=C(Nc1ccccc1OCCc1ccccn1)N1CCOCC(O)C1 (centres undefined)
cytotoxicity at 10 µM: 4.25%

c1cn(Cc2nnc(C3CCN(C4CCCCC4)CC3)n2C2CC2)cn1
cytotoxicity at 10 µM: -6.79%

C[C@@H]1CN(C(=O)C2CCS(=O)(=O)CC2)CC[C@@]1(O)C1CCOCC1
cytotoxicity at 10 µM: -9.34%

c1cc2c(cc1C[C@@H]1CC[C@H](CN3CCCOCC3)O1)OCO2
cytotoxicity at 10 µM: -12.9%

c1ccc2c(c1)CC(CNCc1ccncc1)(N1CCCCC1)C2
cytotoxicity at 10 µM: -7.72%

CSCC(=O)N1CCc2c(cnc(C)c2-c2noc(-c3cc[nH]n3)n2)C1
cytotoxicity at 10 µM: 1.87%

COc1cccc([C@@H]2CN(C(=O)c3ccc(C)cc3O)C[C@H]2C(=O)O)c1
cytotoxicity at 10 µM: 6.49%

CN(C)c1ccc(C(=O)N2CCCN(Cc3cnn(C)c3)CC2)nn1
cytotoxicity at 10 µM: -5.28%

Cc1cc(C)c(CNC(=O)C2CCN(c3cnccn3)CC2)c(=O)[nH]1
cytotoxicity at 10 µM: -10.7%

Cc1cc(CN2CCCC2c2c(C)nn(C)c2Cl)no1 (centres undefined)
cytotoxicity at 10 µM: -6.98%

Cc1cnn(CC2CCCN2C(=O)c2cc(C)no2)c1 (centres undefined)
cytotoxicity at 10 µM: -0.194%

CCc1ncc2c(n1)CN(CC(=O)NCCOc1ccccc1)CC2
cytotoxicity at 10 µM: -2.11%

COC(=O)c1ccc(N2CCN(CCC(=O)NC(N)=O)C(C)C2)cc1 (centres undefined)
cytotoxicity at 10 µM: -6.39%

CCOc1cc(C(=O)N2CCCC(c3noc(C)n3)C2)ccn1 (centres undefined)
cytotoxicity at 10 µM: -4.49%

COc1cccc2[nH]c(C(=O)N3CCNCC3C(N)=O)cc12 (centres undefined)
cytotoxicity at 10 µM: 4.57%

O=C(NCC1CC[C@@H]2[C@@H]1OCCN2Cc1cccs1)c1ccco1 (some centres undefined)
cytotoxicity at 10 µM: 3.23%

CO[C@H]1CCN(S(=O)(=O)c2cn(C)cn2)[C@H]1Cc1cccnc1
cytotoxicity at 10 µM: -9.31%

Cc1cnc(N2CCC3(CC2)COCCN(C(C)C)C3)nc1
cytotoxicity at 10 µM: -121%

O=C(C1CCCO1)N1CCC2(CC1)COCCN(Cc1cccnc1)C2 (centres undefined)
cytotoxicity at 10 µM: -108%

O=C1COC2(COCCN(Cc3cccnc3)C2)CN1c1ccoc1 (centres undefined)
cytotoxicity at 10 µM: 3.22%

CC(=O)N1CCO[C@@H]2CN(C(=O)NCc3cccnc3)CC[C@@H]2C1
cytotoxicity at 10 µM: 7.34%

O=C(c1cnccn1)N1CCC(F)(F)C2(CCN(c3ccccn3)C2)C1 (centres undefined)
cytotoxicity at 10 µM: 11.9%
